Reference: ChEMBL document CHEMBL1147262, “Cytotoxic constituents of Aspergillus terreus from the rhizosphere of Opuntia versicolor of the Sonoran Desert” (J Nat Prod, 2003)
Calls of active or inactive are those of the source. No cut-off for these calls is given here.

Key:
NCI-H460 [1] = assay: Cell cycle arrest in human NCI-H460 cells assessed as accumulation at S phase at 3 uM by flow cytometry
NCI-H460 [2] = assay: Cell cycle arrest in human NCI-H460 cells assessed as accumulation at G1 phase at 3 uM by flow cytometry
NCI-H460 [3] = assay: Cell cycle arrest in human NCI-H460 cells assessed as accumulation at G2/M phase at 3 uM by flow cytometry
MCF7 [4] = assay: Cytotoxicity against human MCF7 cells after 48 hrs by MTT assay; type: functional, cell-based; conditions: MCF7, 48 h
In short: (§1)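 MCF-7, NCI-H460 and SF-268 cells were exposed to serial dilutions for 48 h in RPMI 1640 with 10% fetal bovine serum. Viability was read by MTT colorimetric assay, and IC50 was taken as the concentration giving 50% inhibition of proliferation/survival.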

NCI-H460 [5] = assay: Cell cycle arrest in human NCI-H460 cells assessed as accumulation at G1 phase at 0.1 uM by flow cytometry; type: functional
In short: (§2)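 NCI-H460 cells taken at 75-85% confluency, seeded at 2.5 × 10^5 cells per 60 mm dish and left to reattach overnight. Treated overnight in complete RPMI 1640 at 10 µg/mL final (test agents) or 0.1 µM final (positive control), with DMSO ≤0.1 vol %. Harvested by trypsin, PBS-rinsed, resuspended in Krishan's buffer, then DNA-content flow cytometry gave G1/S/G2/M percentages.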

NCI-H460 [6] = assay: Cell cycle arrest in human NCI-H460 cells assessed as accumulation at S phase at 0.1 uM by flow cytometry; type: functional
In short: as §2

NCI-H460 [7] = assay: Cell cycle arrest in human NCI-H460 cells assessed as accumulation at G2/M phase at 0.1 uM by flow cytometry; type: functional
In short: as §2

NCI-H460 [8] = assay: Cytotoxicity against human NCI-H460 cells after 48 hrs by MTT assay; type: functional, cell-based; conditions: NCI-H460, 48 h
In short: as §1

SF-268 [9] = assay: Cytotoxicity against human SF268 cells after 48 hrs by MTT assay; type: functional, cell-based; conditions: SF-268, 48 h
In short: as §1

NCI-H460 [10] = assay: Cell cycle arrest in human NCI-H460 cells assessed as accumulation at G1 phase at 10 ug/mL by flow cytometry; type: functional
In short: as §2

NCI-H460 [11] = assay: Cell cycle arrest in human NCI-H460 cells assessed as accumulation at S phase at 10 ug/mL by flow cytometry; type: functional
In short: as §2

NCI-H460 [12] = assay: Cell cycle arrest in human NCI-H460 cells assessed as accumulation at G2/M phase at 10 ug/mL by flow cytometry; type: functional
In short: as §2

NCI-H460 [13] = assay: Cytotoxicity against human NCI-H460 cells at 10 ug/mL after 48 hrs by MTT assay; type: functional, cell-based
MCF7 [14] = assay: Cytotoxicity against human MCF7 cells at 10 ug/mL after 48 hrs by MTT assay; type: functional, cell-based
SF-268 [15] = assay: Cytotoxicity against human SF268 cells at 10 ug/mL after 48 hrs by MTT assay; type: functional, cell-based

In the case of `COC(=O)Nc1nc2cc(C(=O)c3cccs3)ccc2[nH]1` [NOCODAZOLE], the Activity (NCI-H460 [1]) is reported as 6.9%, the Activity (NCI-H460 [2]) is reported as 13% and the Activity (NCI-H460 [3]) is reported as 80.1%.

With `CC(=O)O[C@H]1C(=O)[C@@]2(C)[C@H]([C@H](OC(=O)c3ccccc3)[C@]3(O)C[C@H](OC(=O)[C@H](O)[C@@H](NC(=O)c4ccccc4)c4ccccc4)C(C)=C1C3(C)C)[C@]1(OC(C)=O)CO[C@@H]1C[C@@H]2O` [PACLITAXEL] the IC50 (MCF7 [4]) was 0.0112 µM, the Activity (NCI-H460 [5]) was 15.5% and the Activity (NCI-H460 [6]) was 14%. It also gave an Activity (NCI-H460 [7]) of 70.5%.

`C=CC(C)(C)c1[nH]c2ccccc2c1C1=C(OC)C(=O)C(c2c[nH]c3ccccc23)=C(OC)C1=O` gave an IC50 (NCI-H460 [8]) of 24.2 µM, an IC50 (MCF7 [4]) of 4.1 µM and an IC50 (SF-268 [9]) of 25.7 µM.

`COC1=C(c2c[nH]c3ccccc23)C(=O)C(OC)=C(c2c[nH]c3ccccc23)C1=O` [ASTERRIQUINONE D] showed an IC50 (NCI-H460 [8]) of 19.9 µM, an IC50 (MCF7 [4]) of 17.7 µM and an IC50 (SF-268 [9]) of 15.8 µM.

`C=C1C(=O)C[C@H]2[C@@H]3CC[C@H](C(=O)O)[C@]12CC3(C)C` showed an IC50 (NCI-H460 [8]) of 10.6 µM, an IC50 (MCF7 [4]) of 24.1 µM and an IC50 (SF-268 [9]) of 14.7 µM. For the same compound, the Activity (NCI-H460 [10]) was 40.7%, the Activity (NCI-H460 [11]) was 16% and the Activity (NCI-H460 [12]) was 43.7%.

For `COC(=O)C1(c2c[nH]c3ccccc23)C(=O)C(OC)=C(c2c[nH]c3ccccc23)C1=O` (stereo unspecified) [ASTERREDIONE], the IC50 (NCI-H460 [8]) was 17.4 µM, the IC50 (MCF7 [4]) was 25.2 µM and the IC50 (SF-268 [9]) was 20.7 µM.

With `CC1C(=O)C[C@H]2[C@@H]3CC[C@H](C(=O)O)[C@]12CC3(C)C` (stereo partly specified) the Activity (NCI-H460 [13]) was “inactive”, the Activity (MCF7 [14]) was “inactive” and the Activity (SF-268 [15]) was “inactive”.

`COC[C@H]1C(=O)C[C@H]2[C@@H]3CC[C@H](C(=O)O)[C@]12CC3(C)C` was tested, and the IC50 (NCI-H460 [8]) was 19.4 µM, the IC50 (MCF7 [4]) was 20.6 µM and the IC50 (SF-268 [9]) was 21.4 µM. It also gave an Activity (NCI-H460 [10]) of 44.3%, an Activity (NCI-H460 [11]) of 21.4% and an Activity (NCI-H460 [12]) of 34.3%.

`C=C1C(=O)C[C@H]2[C@@H]3CC[C@H](C(=O)OC)[C@]12CC3(C)C` gave an IC50 (NCI-H460 [8]) of 9.4 µM, an IC50 (MCF7 [4]) of 16.7 µM and an IC50 (SF-268 [9]) of 10.2 µM.

`CC1(C)C[C@]23[C@@H](C(=O)O)CC[C@H]1[C@@H]2CC(=O)[C@@H]3CO` was tested, and the IC50 (NCI-H460 [8]) was 14.5 µM, the IC50 (MCF7 [4]) was 16.5 µM and the IC50 (SF-268 [9]) was 7.8 µM.

`COC1=C(c2ccccc2)C(=O)C(OC)=C(c2ccccc2)C1=O` [BETULINAN A] was tested, and the IC50 (NCI-H460 [8]) was 58.4 µM, the IC50 (MCF7 [4]) was 8.7 µM and the IC50 (SF-268 [9]) was 28 µM.

In the case of `CC1(C)C[C@]23[C@@H]4COC(=O)[C@H]2CC[C@H]1[C@@H]3CC4=O` [QUADRONE], the IC50 (NCI-H460 [8]) is reported as 12.4 µM, the IC50 (MCF7 [4]) is reported as 14.3 µM and the IC50 (SF-268 [9]) is reported as 16.9 µM. It also gave an Activity (NCI-H460 [10]) of 38.8%, an Activity (NCI-H460 [11]) of 6.3% and an Activity (NCI-H460 [12]) of 54.8%.
